# Measurements published in paper PMC4723301 (Experimental biology and medicine (Maywood, N.J.), 2015).
# Legend:
# SQL-SAL [1] = assay: LDH leakage in efflux media of SQL-SAL devices; details: for Days with significant LDH release (p≤0.05): vs vehicle
# SQL-SAL [2] = assay: Urea secretion in efflux media of SQL-SAL devices
# SQL-SAL [3] = assay: Albumin secretion in efflux media of SQL-SAL devices
# hepatocytes [4] = assay: Apoptosis, cytochrome C biosensor in sentinel hepatocytes; assay type: cell-based, human; details: for Effect on hepatocellular apoptosis biosensor: 600 μM caffeine, 28 days
# [5] = test system: human alpha- smooth muscle actin (alpha-SMA); assay: Indirect immunofluorescence of alpha-SMA in SQL-SAL; assay type: cell-based
# How it was run: (§1)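 Human liver model in a perfused microfluidic device: primary hepatocytes, EA.hy926, U937 and LX-2 cells, with the LX-2 cells in collagen. The LX-2 cells are transduced with pLVX-IRES-mito-mKate2 for identification. Perfusion at 5 µL/h with HMM plus 100 nM dexamethasone at 37℃, 5% CO2; test compound in 1% DMSO. On day 21, paraformaldehyde-fixed and stained by indirect immunofluorescence. Value is the ratio of average cellular antibody intensity in stellate versus non-stellate cells; equal-variance t-test.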
# LX-2 stellate cells = assay: LX-2 stellate cell migration in SQL-SAL; assay type: cell-based, human; details: 30 nM methotrexate, days 4 and 7, vs vehicle control (p ≤ 0.05)
# LX2 cultures = details: human
# [6] = test system: collagen type 1, alpha 2 (COL1A2); assay: Indirect immunofluorescence of COL1A2 in SQL-SAL; assay type: cell-based, human; details: 30nM methotrexate, day 21, relative to vehicle control (p ≤ 0.05)
# How it was run: as §1
# hepatocytes [7] = assay: Hepatocyte area by HCA in SQL-SAL; details: 200 μM trovafloxacin (40 × Cmax) with 1 μg/mL LPS
# Cyp 2C9 = Cyp 2C9 (Homo sapiens, UniProt P11712); details: 24 h, 10 μM
# SQL-SAL [8] = assay: SQL-SAL toxicity testing, overall response; details: 28μM troglitazone, over 21 days
# SQL-SAL [9] = details: human, 180 μM
# hepatocytes [10] = assay: Mitochondrial-targeted ROS biosensor in sentinel hepatocytes; assay type: cell-based, human; details: troglitazone, measured over 24 h
# hepatocytes [11] = assay: Bile; assay type: cell-based, human; details: 50 μM troglitazone, day 10 devices, 10-min intervals for 60 min, vs vehicle (1% DMSO)
# [12] = Urea secretion in efflux media of SQL-SAL devices; details: human
# [13] = Albumin secretion in efflux media of SQL-SAL devices; details: human
# [14] = 28 μM troglitazone versus caffeine control
# [15] = 180 μM troglitazone, starting at day 1 of treatment
# Chain of Cyp 2C9 (P11712 whole entry): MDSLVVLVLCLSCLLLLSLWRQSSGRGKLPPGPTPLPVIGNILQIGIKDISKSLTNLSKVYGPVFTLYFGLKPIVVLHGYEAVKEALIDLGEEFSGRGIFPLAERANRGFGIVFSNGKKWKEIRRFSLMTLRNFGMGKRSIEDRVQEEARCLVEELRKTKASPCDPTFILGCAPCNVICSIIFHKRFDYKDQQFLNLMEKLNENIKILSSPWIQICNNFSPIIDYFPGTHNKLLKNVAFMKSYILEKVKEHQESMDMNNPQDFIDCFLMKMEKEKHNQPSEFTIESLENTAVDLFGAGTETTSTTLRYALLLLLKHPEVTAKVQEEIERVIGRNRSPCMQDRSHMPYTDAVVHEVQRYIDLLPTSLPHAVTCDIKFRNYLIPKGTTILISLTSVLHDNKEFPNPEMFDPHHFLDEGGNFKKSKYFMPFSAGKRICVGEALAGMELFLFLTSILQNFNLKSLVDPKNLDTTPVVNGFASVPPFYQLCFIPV
smiles,measurement,setting,value
CS(=O)(=O)Nc1ccc([N+](=O)[O-])cc1Oc1ccccc1 [nimesulide],Effect on LDH,SQL-SAL [1]; 210 μM nimesulide (10 × Cmax),rapid release
same,Change in urea,SQL-SAL [2]; 210 μM nimesulide (10 × Cmax),decreases
same,Change in albumin,SQL-SAL [3]; 210 μM nimesulide (10 × Cmax),decreases
same,Apoptotic hepatocytes,hepatocytes [4]; 210 μM nimesulide (10 × Cmax),rapid increase
CN(Cc1cnc2nc(N)nc(N)c2n1)c1ccc(C(=O)N[C@@H](CCC(=O)O)C(=O)O)cc1 [methotrexate],Expression of human alpha-SMA in LX-2 stellate cells,"[5]; 30nM methotrexate, day 21, relative to vehicle control (p ≤ 0.05)",increased
same,alpha-SMA expression in hepatocytes,[5]; methotrexate treatment,increased
same,LX-2 stellate cells proximal to the hepatocyte layer,LX-2 stellate cells,significantly accumulate
same,maximum tolerated concentration,LX2 cultures,100 nM
same,"Expression of collagen, type 1, alpha 2 (COL1A2) in LX-2 stellate cells",[6],increased
N[C@@H]1[C@H]2CN(c3nc4c(cc3F)c(=O)c(C(=O)O)cn4-c3ccc(F)cc3F)C[C@@H]12 [trovafloxacin],LDH leakage,"SQL-SAL [1]; 200 μM (40 × Cmax) trovafloxacin co-incubated with 1 μg/mL LPS, 3 and 5 days",Increased LDH leakage
same,Change in hepatocyte area,hepatocytes [7],decrease in hepatocyte area
Cn1c(=O)c2c(ncn2C)n(C)c1=O [caffeine],Effect on hepatocellular apoptosis biosensor,hepatocytes [4],no appreciable effect
same,Effect on hepatocellular apoptosis biosensor,hepatocytes [4]; listed as Caffeine,no significant effect
"O=C(O)Cc1ccccc1Nc1c(Cl)cccc1Cl [Diclofenac, diclofenac]",Metabolite found in efflux media (AUC),Cyp 2C9,36943 ±28302
Cc1c(C)c2c(c(C)c1O)CCC(C)(COc1ccc(CC3SC(=O)NC3=O)cc1)O2 (stereo not shown) [troglitazone],"Overt cytotoxicity, measured as LDH release, delayed until day","SQL-SAL [1]; 28 μM (4 × Cmax) troglitazone, continuous perfusion, vs 600 μM caffeine",13 days
same,"Overt cytotoxicity, measured as LDH release, found on day","SQL-SAL [1]; 180 μM (30 × Cmax) troglitazone, continuous perfusion, vs 600 μM caffeine",4 days
same,Peak LDH release,SQL-SAL [1]; troglitazone 180nM (30 × Cmax),~4 days
same,Days with significant LDH release (p≤0.05),SQL-SAL [1]; troglitazone 180nM (30 × Cmax),4 to 6 days
same,Peak LDH loss,SQL-SAL [1]; troglitazone 28 μM (4 × Cmax),~13 days
same,Days with significant LDH release (p≤0.05),SQL-SAL [1]; troglitazone 28 μM (4 × Cmax),13 to 15 days
same,Toxic response,SQL-SAL [8],gradual and much delayed toxic response
same,Acute toxicity produced within,SQL-SAL [9],2 to 4 days
same,"ROS, mitochondrial-targeted ROS biosensor",hepatocytes [10],increase in ROS
same,CMFDA uptake and canalicular efflux,hepatocytes [11],slower uptake and inhibition of efflux
same,half-life at 28 μM,[12],~12 days
same,half-life at 180 μM,[12],~3 days
same,Change in urea,SQL-SAL [2]; [14],gradual decrease
same,Change in urea,SQL-SAL [2]; [15],sharp decrease
same,Days with significant decline in urea secretion (p ≤ 0.05),SQL-SAL [2]; troglitazone 28 μM (4 × Cmax),4 to 28 days
same,Days with significant decline in urea secretion (p ≤ 0.05),SQL-SAL [2]; troglitazone 180μM (30 × Cmax),4 to 10 days
same,half-life at 28 μM,[13],~11 days
same,half-life at 180 μM,[13],~3 days
same,Change in albumin,SQL-SAL [3]; [14],gradual decrease
same,Change in albumin,SQL-SAL [3]; [15],sharp decrease
same,Days with significant decline in albumin secretion (p≤ 0.05),SQL-SAL [3]; troglitazone 28 μM (4 × Cmax),18 to 28 days
same,Days with significant decline in albumin secretion (p≤ 0.05),SQL-SAL [3]; troglitazone 180μM (30 × Cmax),4 to 10 days
same,Induction of apoptosis (loss of mitochondrial cytochrome C biosensor intensity) began on day,hepatocytes [4]; 28 μM troglitazone,10 days
same,Induction of apoptosis (loss of mitochondrial cytochrome C biosensor intensity) began on day,hepatocytes [4]; 180 μM troglitazone,1 days
same,"Days with significant levels (p ≤ 0.05) of apoptosis, cytochrome C biosensor",hepatocytes [4]; troglitazone 28 μM,16 to 28 days
same,"Days with significant levels (p ≤ 0.05) of apoptosis, cytochrome C biosensor",hepatocytes [4]; troglitazone 180 μM,1 to 15 days
